# Reference: ChEMBL document CHEMBL1795271, “7-Alkyl-N(2)-substituted-3-deazaguanines. Synthesis, DNA polymerase III inhibition and antibacterial activity” (Bioorg Med Chem Lett, 2011)
# Columns and labels:
# Staphylococcus aureus [1] = test: Antibacterial activity against Staphylococcus aureus ATCC 25923 after 16 to 24 hrs by twofold serial dilution method; assay type: functional
# Staphylococcus aureus [2] = test: Antibacterial activity against Staphylococcus aureus ATCC 13709 (Smith) after 16 to 24 hrs by twofold serial dilution method; assay type: functional
# Staphylococcus aureus [3] = test: Antibacterial activity against methicillin-resistant Staphylococcus aureus ATCC 1094 after 16 to 24 hrs by twofold serial dilution method; assay type: functional
# Enterococcus faecalis [4] = test: Antibacterial activity against Enterococcus faecalis ATCC 29212 after 16 to 24 hrs by twofold serial dilution method; assay type: functional
# Enterococcus faecium = test: Antibacterial activity against Enterococcus faecium ATCC 19434 after 16 to 24 hrs by twofold serial dilution method; assay type: functional
# Escherichia coli = test: Antibacterial activity against Escherichia coli J-53 after 16 to 24 hrs by twofold serial dilution method; assay type: functional
# Bacillus subtilis = test: Antibacterial activity against Bacillus subtilis BD54 after 16 to 24 hrs by twofold serial dilution method; assay type: functional
# Staphylococcus aureus [5] = test: Antibacterial activity against Staphylococcus aureus Smith infected Swiss-webster mouse assessed as mouse survival at 10 mg/kg, ip administered 15 mins post-infection for 24 hrs relative to control; assay type: functional; settings: route intraperitoneal
# Procedure, shortened: (§1)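 Male pathogen-free Swiss–Webster mice, 20–24 g, with free access to food and water. S. aureus Smith grown to log phase at 37 °C in LB, with CFU estimated from OD600. Cells washed in cold broth and injected IP in 0.5 mL broth. Groups of 5 or 10 mice dosed IP 15 min post-infection with vehicle (10% DMSO/peanut oil) or compound in vehicle. Daptomycin 30 mg/Kg in saline served as control.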
# Staphylococcus aureus [6] = test: Antibacterial activity against Staphylococcus aureus Smith infected Swiss-webster mouse assessed as mouse survival at 30 mg/kg, ip administered 15 mins post-infection for 24 hrs relative to control; assay type: functional; settings: route intraperitoneal; procedure, shortened: as §1
# Staphylococcus aureus [7] = test: Antibacterial activity against Staphylococcus aureus Smith infected Swiss-webster mouse assessed as mouse survival at 60 mg/kg, ip administered 15 mins post-infection for 24 hrs relative to control; assay type: functional; settings: route intraperitoneal; procedure, shortened: as §1
# Enterococcus faecalis [8] = test: Antibacterial activity against vancomycin-resistant Enterococcus faecalis after 16 to 24 hrs by twofold serial dilution method
# [9] = Inhibition of Bacillus subtilis DNA polymerase 3C assessed as incorporation of [3H]TMP into activated calf thymus DNA incubated with dATP, dCTP and [3H]TTP in absence of dGTP
# Procedure, shortened: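 Recombinant B. subtilis pol IIIC assayed on activated calf thymus DNA with dATP, dCTP and [³H]TTP, without competitor dGTP. Read-out was [³H]TMP incorporation. Ki values are averages of at least two independent experiments.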
# [10] = Inhibition of Bacillus subtilis DNA polymerase 3E assessed as incorporation of [3H]TMP into activated calf thymus DNA incubated with dATP, dCTP and [3H]TTP in absence of dGTP
# Procedure, shortened: (§2)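 Enzymes: recombinant B. subtilis pol IIIE and E. coli three-subunit pol III core. Each was assayed with activated calf thymus DNA, dATP, dCTP and [3H]TTP, without the competitor dGTP. [3H]TMP incorporation was measured and Ki derived. Values are averages of at least two independent experiments.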
# [11] = Inhibition of Escherichia coli DNA polymerase 3E assessed as incorporation of [3H]TMP into activated calf thymus DNA incubated with dATP, dCTP and [3H]TTP in absence of dGTP; procedure, shortened: as §2
# Staphylococcus aureus [12] = test: Antibacterial activity against Staphylococcus aureus Smith infected Swiss-webster mouse assessed as mouse survival at 100 mg/kg, ip administered 15 mins post-infection for 24 hrs relative to control; assay type: functional; settings: route intraperitoneal; procedure, shortened: as §1
smiles,measurement,setting,value
CC(=O)OCCCCCn1cnc2nc(NCc3ccc(Cl)c(Cl)c3)nc(O)c21,MIC,Staphylococcus aureus [1],2.5 µg/mL
same,MIC,Staphylococcus aureus [2],1.25 µg/mL
same,MIC,Staphylococcus aureus [3],1.25 µg/mL
same,MIC,Enterococcus faecalis [4],1.25 µg/mL
same,MIC,Enterococcus faecium,1.25 µg/mL
same,MIC,Escherichia coli,> 80 µg/mL
same,MIC,Bacillus subtilis,1.25 µg/mL
same,survival at 10 mg/kg,Staphylococcus aureus [5],30%
same,survival at 30 mg/kg,Staphylococcus aureus [6],50%
same,survival at 60 mg/kg,Staphylococcus aureus [7],80%
same,MIC,Enterococcus faecalis [8],5 µg/mL
COCCCCCn1cnc2cc(NCc3ccc(Cl)c(Cl)c3)[nH]c(=O)c21,Ki,[9],160 nM
same,Ki,[10],420 nM
same,Ki,[11],81000 nM
same,MIC,Staphylococcus aureus [1],2.5 µg/mL
same,MIC,Staphylococcus aureus [2],1.25 µg/mL
same,MIC,Staphylococcus aureus [3],2.5 µg/mL
same,MIC,Enterococcus faecium,1.25 µg/mL
same,MIC,Escherichia coli,> 80 µg/mL
same,MIC,Bacillus subtilis,1.25 µg/mL
same,survival at 100 mg/kg,Staphylococcus aureus [12],40%
same,MIC,Enterococcus faecalis [8],5 µg/mL
CCCCCCCCCC(=O)N[C@@H](Cc1c[nH]c2ccccc12)C(=O)N[C@H](CC(N)=O)C(=O)N[C@@H](CC(=O)O)C(=O)N[C@@H]1C(=O)NCC(=O)N[C@@H](CCCN)C(=O)N[C@@H](CC(=O)O)C(=O)N[C@H](C)C(=O)N[C@@H](CC(=O)O)C(=O)NCC(=O)N[C@H](CO)C(=O)N[C@@H]([C@H](C)CC(=O)O)C(=O)N[C@@H](CC(=O)c2ccccc2N)C(=O)O[C@@H]1C,survival at 10 mg/kg,Staphylococcus aureus [5],10%
